Reference: ChEMBL document CHEMBL4130483, “Leishmanicidal and cytotoxic activity of hederagenin-bistriazolyl derivatives” (Eur J Med Chem, 2017)
Activity calls are given as the source filed them.

Tests used:
Leishmania infantum [1] = assay: Antileishmanial activity against Leishmania infantum MHOM/BR/70/BH46 intracellular amastigotes infected in canine DH82 cells assessed as as inhibition of cell growth at 1000 uM incubated for 48 hrs by ELISA method; format: functional; conditions: MHOM/BR/70/BH46, DH82, 48 h, read-out: GI
A2780 = assay: Cytotoxicity against human A2780 cells assessed as reduction in cell viability incubated fro 96 hrs by SRB assay; format: functional, cell-based; conditions: A2780, 96 h
Procedure, shortened: (§1)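 Sulforhodamine B photometric assay after 96 h treatment. Monolayers were grown in RPMI 1640 with L-glutamine, 10% heat-inactivated FBS and penicillin/streptomycin at 37 °C in humidified 5% CO2. Cut-off was 30 μM, or 60 μM for the parent. EC50 was averaged from at least three independent experiments, each in four replicates. Betulinic acid was the positive standard.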

HT-29 [2] = assay: Induction of cell morphology changes in human HT-29 cells at 15 uM incubated for 24 hrs by AO/PI staining based fluorescence microscopy; format: functional
Procedure, shortened: (§2)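 HT29 cells were treated for 24 h, then stained with acridine orange and propidium iodide. Morphology and membrane permeability were assessed by fluorescence microscopy against an untreated control.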

A-375 = assay: Cytotoxicity against human A375 cells assessed as reduction in cell viability incubated fro 96 hrs by SRB assay; format: functional, cell-based; conditions: A-375, 96 h; procedure, shortened: as §1
FaDu = assay: Cytotoxicity against human FADU cells assessed as reduction in cell viability incubated fro 96 hrs by SRB assay; format: functional, cell-based
HT-29 [3] = assay: Cytotoxicity against human HT-29 cells assessed as reduction in cell viability incubated fro 96 hrs by SRB assay; format: functional, cell-based; conditions: HT-29, 96 h; procedure, shortened: as §1
HT-29 [4] = assay: Induction of cell membrane permeability changes in human HT-29 cells at 15 uM incubated for 24 hrs by AO/PI staining based fluorescence microscopy; format: functional; procedure, shortened: as §2
SW-1736 = assay: Cytotoxicity against human SW1736 cells assessed as reduction in cell viability incubated fro 96 hrs by SRB assay; format: functional, cell-based; conditions: SW-1736, 96 h; procedure, shortened: as §1
[5] = Cytotoxicity in dog DH82 cells assessed as reduction in cell viability incubated for 48 hrs by MTT assay; format: cell-based, Canis lupus familiaris
Procedure, shortened: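 DH82 canine macrophage viability was monitored microscopically and by MTT colorimetric assay. CC50 is the concentration cytotoxic to 50% of DH82 cells. Potassium antimonyl tartrate trihydrate was the positive control.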

[6] = Selectivity index, ratio of CC50 for dog DH82 cells to IC50 for antileishmanial activity against Leishmania infantum MHOM/BR/70/BH46 intracellular amastigotes infected in canine DH82 cells; format: toxicity, cell-based; conditions: read-out: Ratio CC50/IC50
Procedure, shortened: (§3)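 SI = CC50 in DH82 macrophages (MTT) divided by IC50 against intracellular L. infantum BH46 amastigotes.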

[7] = Cytotoxicity in human HepG2 cells assessed as reduction in cell viability incubated for 48 hrs by MTT assay; format: cell-based
Procedure, shortened: (§4)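 MTT colorimetric assay with microscopic monitoring. CC50 is the concentration cytotoxic to 50% of BGM or HepG2 cells. Potassium antimonyl tartrate trihydrate was the positive control.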

[8] = Ratio of selectivity index of test compound to potassium antimonyl tartrate by measuring ratio of CC50 for dog DH82 cells to IC50 for antileishmanial activity against Leishmania infantum MHOM/BR/70/BH46 intracellular amastigotes infected in canine DH82 cells; format: toxicity, cell-based
[9] = Selectivity index, ratio of CC50 for human HepG2 cells to IC50 for antileishmanial activity against Leishmania infantum MHOM/BR/70/BH46 intracellular amastigotes infected in canine DH82 cells; format: toxicity, cell-based; conditions: read-out: Ratio CC50/IC50
Procedure, shortened: (§5)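 SI = CC50 in BGM or HepG2 cells (MTT) divided by the intracellular amastigote IC50.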

[10] = Ratio of selectivity index of test compound to hederagenin by measuring ratio of CC50 for dog DH82 cells to IC50 for antileishmanial activity against Leishmania infantum MHOM/BR/70/BH46 intracellular amastigotes infected in canine DH82 cells; format: toxicity, cell-based
[11] = Cytotoxicity in African green monkey BGM cells assessed as reduction in cell viability incubated for 48 hrs by MTT assay; format: cell-based; conditions: chlorocebus aethiops; procedure, shortened: as §4
[12] = Selectivity index, ratio of CC50 for African green monkey BGM cells to IC50 for antileishmanial activity against Leishmania infantum MHOM/BR/70/BH46 intracellular amastigotes infected in canine DH82 cells; format: toxicity, cell-based; conditions: read-out: Ratio CC50/IC50; procedure, shortened: as §5
Leishmania infantum [13] = assay: Antileishmanial activity against Leishmania infantum MHOM/BR/70/BH46 intracellular amastigotes infected in canine DH82 cells assessed as as inhibition of cell growth incubated for 48 hrs by ELISA method; format: functional, organism-based; conditions: MHOM/BR/70/BH46, DH82, 48 h
Procedure, shortened: (§6)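 L. infantum BH46 intracellular amastigotes. Phase II testing at 0.1, 1.0, 10 and 100 μM. IC50 is the concentration inhibiting in vitro growth by 50%, taken from dose-response curves (log concentration vs inhibition) run in four replicates. Potassium antimonyl tartrate trihydrate served as positive control.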

Leishmania infantum [14] = assay: Antileishmanial activity against Leishmania infantum MHOM/BR/70/BH46 intracellular amastigotes infected in canine DH82 cells assessed as as inhibition of cell growth; format: functional, organism-based; conditions: MHOM/BR/70/BH46, DH82; procedure, shortened: as §6
[15] = Selectivity index, ratio of CC50 for dog DH82 cells to IC50 for Leishmania infantum MHOM/BR/70/BH46 intracellular amastigotes infected in canine DH82 cells; format: toxicity, cell-based; procedure, shortened: as §3

Structure (SMILES) | inhibition of growth at 1000 µM (Leishmania infantum [1]) | EC50 (A2780) | Activity (HT-29 [2]) | EC50 (A-375) | EC50 (FaDu) | EC50 (HT-29 [3]) | Activity (HT-29 [4]) | EC50 (SW-1736) | CC50 at 48 h [5] | selectivity ratio [6] | CC50 at 48 h [7] | Ratio [8] | selectivity ratio [9] | Ratio [10] | CC50 at 48 h [11] | selectivity ratio [12] | IC50 (Leishmania infantum [13]) | IC50 (Leishmania infantum [14]) | selectivity ratio [15]
CC1(C)CC[C@]2(C(=O)OCc3cn(CC(=O)c4ccc(C#N)cc4)nn3)CC[C@]3(C)C(=CC[C@@H]4[C@@]5(C)CC[C@H](O)[C@@](C)(COCc6cn(CC(=O)c7ccc(C#N)cc7)nn6)[C@@H]5CC[C@]43C)[C@@H]2C1 | 8.8% | 11.2 µM | inactive | 10.6 µM | 12.1 µM | 7.4 µM | inactive | 11.9 µM |  |  |  |  |  |  |  |  |  |  | 
Cc1ccc(C(=O)Cn2cc(COC[C@@]3(C)[C@@H]4CC[C@]5(C)[C@H](CC=C6[C@@H]7CC(C)(C)CC[C@]7(C(=O)OCc7cn(CC(=O)c8ccc(C)cc8)nn7)CC[C@]65C)[C@@]4(C)CC[C@@H]3O)nn2)cc1 | 63.7% | > 30 µM |  | > 30 µM | > 30 µM | > 30 µM |  | > 30 µM | > 1000 µM | > 135 | > 1000 µM | 10 | > 135 | 14 | > 1000 µM | > 135 | 7.4 µM |  | 
CC1(C)CC[C@]2(C(=O)OCc3cn(Cc4ccccc4F)nn3)CC[C@]3(C)C(=CC[C@@H]4[C@@]5(C)CC[C@H](O)[C@@](C)(COCc6cn(Cc7ccccc7F)nn6)[C@@H]5CC[C@]43C)[C@@H]2C1 | 65% | 21.6 µM |  | 28.5 µM | > 30 µM | 16.3 µM |  | > 30 µM | > 1000 µM | > 178 | > 1000 µM | 1780 | > 178 | 8 | > 1000 µM | > 178 | 5.6 µM | 5.6 µM | > 178
